Measured values from ChEMBL document CHEMBL4049418, “6-OH-Phenanthroquinolizidine Alkaloid and Its Derivatives Exert Potent Anticancer Activity by Delaying S Phase Progression” (J Med Chem, 2017).

What was measured:
A549 = assay: Antiproliferative activity against human A549 cells assessed as reduction in viability after 72 hrs by SRB assay; format: functional, cell-based; conditions: A549, 72 h
Outline: (§1)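 Cells seeded and dosed in triplicate for 72 h. Suspension lines (HL-60, K-562, K562/ADR, HL-60/MX2) were read by MTT: 5 mg/mL MTT stock added, 4 h at 37 °C, formazan dissolved in 10% SDS/5% isobutanol/10 mM HCl, A570. Adherent lines were read by SRB: fixed with cold 10% TCA, stained with 0.4% SRB in 1% acetic acid, A540. IC50 from four-parameter logistic fit; mean of ≥3 independent experiments.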

Bel-7402 = assay: Antiproliferative activity against human Bel7402 cells assessed as reduction in viability after 72 hrs by SRB assay; format: functional, cell-based; conditions: Bel-7402, 72 h; outline: as §1
K562 = assay: Antiproliferative activity against human K562 cells after 72 hrs by MTT assay; format: functional, cell-based; conditions: K562, 72 h; outline: as §1
K562/Adr = assay: Antiproliferative activity against human K562/ADR cells after 72 hrs by MTT assay; format: functional, cell-based; outline: as §1
[1] = Resistance factor, ratio of IC50 for human K562/ADR cells to IC50 for human K562 cells; format: functional
Outline: (§2)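 72 h treatment in triplicate; suspended lines (HL-60, K-562, K562/ADR, HL-60/MX2) read by MTT (4 h, SDS/isobutanol/HCl solubilization, 570 nm); adherent KB and KB/VCR (MEM, 10% FBS) by SRB after TCA fixation (540 nm); IC₅₀ by four-parameter logistic fit, mean of ≥3 independent experiments.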

MRC5 = assay: Antiproliferative activity against human MRC5 cells assessed as reduction in viability after 72 hrs by SRB assay; format: cell-based; conditions: MRC5, 72 h; outline: as §1
[2] = Antiproliferative activity against human MRC9 cells assessed as reduction in viability after 72 hrs by SRB assay; format: cell-based; conditions: MRC9, 72 h; outline: as §1
L02 = assay: Antiproliferative activity against human LO2 cells assessed as reduction in viability after 72 hrs by SRB assay; format: cell-based; conditions: L02, 72 h; outline: as §1
[3] = Selectivity ratio of IC50 for human MRC5 cells to IC50 for human A549 cells
Outline: (§3)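 SRB assay: A549 (F-12, 10% FBS) and MRC-5/MRC-9 (EMEM, 10% FBS) treated in triplicate 72 h, fixed with ice-cold 10% TCA, stained with 0.4% SRB in 1% acetic acid, absorbance 540 nm; IC₅₀ by four-parameter logistic fit, mean of ≥3 independent experiments.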

[4] = Selectivity ratio of IC50 for human MRC9 cells to IC50 for human A549 cells; outline: as §3
[5] = Cytotoxicity against Sprague-Dawley rat primary neuronal cells assessed as reduction in cell viability after 24 hrs by MTT assay; format: cell-based
[6] = Cytotoxicity against Sprague-Dawley rat primary neuronal cells assessed as reduction in cell viability at 300 nM after 24 hrs by MTT assay; format: cell-based; conditions: read-out: INH
HL-60 = assay: Antiproliferative activity against human HL60 cells after 72 hrs by MTT assay; format: functional, cell-based; conditions: HL-60, 72 h; outline: as §1
HL60/MX2 = assay: Antiproliferative activity against human HL60/MX2 cells after 72 hrs by MTT assay; format: functional, cell-based; conditions: HL60/MX2, 72 h; outline: as §1
[7] = Resistance factor, ratio of IC50 for human HL60/MX2 cells to IC50 for human HL60 cells; format: functional; outline: as §2
KB = assay: Antiproliferative activity against human KB cells after 72 hrs by SRB assay; format: functional, cell-based; outline: as §1
[8] = Antiproliferative activity against human KB/VCR cells after 72 hrs by SRB assay; format: functional, cell-based; outline: as §1
[9] = Resistance factor, ratio of IC50 for human KB/VCR cells to IC50 for human KB cells; format: functional; outline: as §2

Compound | IC50 (A549) | IC50 (Bel-7402) | further results
COc1cc2c3c(c4ccc(OCc5ccccc5)cc4c2cc1OC)CN1CCCCC1C3O (racemic) | 1530 nM | 917 nM | 
COc1cccc2c1C(=O)c1c(O)c3c(c(O)c1C2=O)C[C@@](O)(C(=O)CO)C[C@@H]3O[C@H]1C[C@H](N)[C@H](O)[C@H](C)O1.Cl [DOXORUBICIN HYDROCHLORIDE] |  |  | IC50 (K562): 77.7 nM; IC50 (K562/Adr): 3310 nM; Ratio IC50 [1]: 42.6
CCOC(=O)COc1ccc2c3c(c4cc(OC)c(OC)cc4c2c1)CC1CCCCN1C3 (centres undefined) | 458 nM | 411 nM | 
COc1cc2c3c(c4ccc(OCC#N)cc4c2cc1OC)CN1CCCC[C@H]1C3 | 12.9 nM | 25.8 nM | 
COc1cc2c3c(c4ccc(O)cc4c2cc1OC)CN1CCCCC1C3O (racemic) | 12 nM | 8 nM | 
COc1cc2c3c(c4ccc(OCC#N)cc4c2cc1OC)CN1CCCC[C@@H]1C3 | 0.8 nM | 2.4 nM | IC50 (MRC5): 3.2 nM; IC50 [2]: 2.7 nM; IC50 (L02): 3.9 nM; Ratio IC50 [3]: 3 - 4; Ratio IC50 [4]: 3 - 4; inhibition (INH) [5]: Dose-dependent effect; cytotoxicity at 24 h, 0.3 µM [6]: 50%
Cl.Cl.O=C1c2c(O)ccc(O)c2C(=O)c2c(NCCNCCO)ccc(NCCNCCO)c21 [MITOXANTRONE HYDROCHLORIDE] |  |  | IC50 (HL-60): 7.2 nM; IC50 (HL60/MX2): 351 nM; Ratio IC50 [7]: 48.7
CC[C@]1(O)C[C@H]2CN(CCc3c([nH]c4ccccc34)[C@@](C(=O)OC)(c3cc4c(cc3OC)N(C=O)[C@H]3[C@@](O)(C(=O)OC)[C@H](OC(C)=O)[C@]5(CC)C=CCN6CC[C@]43[C@@H]65)C2)C1 [VINCRISTINE] |  |  | IC50 (KB): 0.2 nM; IC50 [8]: 239 nM; Ratio IC50 [9]: 1193.5
COc1cc2c3c(c4ccc(OCC#N)cc4c2cc1OC)CN1CCCCC1C3 (racemic) | 1 to 3 nM | 2.2 to 6 nM | 
COc1cc2c3c(c4ccc(OCCOC(=O)[C@H](C)N)cc4c2cc1OC)CN1CCCCC1C3 (some centres undefined) | 49 nM | 47 nM | 
COc1cc2c3c(c4ccc(OC(=O)C5CCCCC5)cc4c2cc1OC)CN1CCCCC1C3 (centres undefined) | 191 nM | 115 nM | 
COc1cc2c3c(c4ccc(O)cc4c2cc1OC)CN1CCCCC1C3 (racemic) | 1.2 to 2.9 nM | 3.4 to 3.5 nM | 
COc1cc2c3c(c4ccc(O)cc4c2cc1OC)CN1CCCC[C@H]1C3 | 182 nM | 320 nM | 
C#CCOc1ccc2c3c(c4cc(OC)c(OC)cc4c2c1)CC1CCCCN1C3 (centres undefined) | 30 nM | 33 nM | 

More lines, main results first:

IC50 (A549) | IC50 (Bel-7402) | Compound | further results
30 nM | 29 nM | COc1cc2c3c(c4ccc(OC(=O)C5CC5)cc4c2cc1OC)CN1CCCCC1C3 (centres undefined) | 
16 nM | 14 nM | COc1cc2c3c(c4ccc(OCC(N)=O)cc4c2cc1OC)CN1CCCCC1C3 (centres undefined) | 
29 nM | 20 nM | COc1cc2c3c(c4ccc(OC(=O)c5cccc6nnsc56)cc4c2cc1OC)CN1CCCCC1C3 (centres undefined) | 
277 nM | 238 nM | COc1cc2c3c(c4ccc(OC(=O)c5cccnc5)cc4c2cc1OC)CN1CCCCC1C3 (centres undefined) | 
22 nM | 23 nM | COc1cc2c3c(c4ccc(OC(C)=O)cc4c2cc1OC)CN1CCCCC1C3 (centres undefined) | 
52 nM | 59 nM | COc1cc2c3c(c4ccc(OC(=O)c5ccco5)cc4c2cc1OC)CN1CCCCC1C3 (centres undefined) | 
103 nM | 136 nM | COc1cc2c3c(c4ccc(OC(=O)C(C)(C)C)cc4c2cc1OC)CN1CCCCC1C3 (centres undefined) | 
115 nM | 79 nM | COc1cc2c3c(c4ccc(OC(=O)c5cccs5)cc4c2cc1OC)CN1CCCCC1C3 (centres undefined) | 
